We go through eleven compounds from paper PMC9071802 (RSC Advances, 2019).

The assay relates to P. aeruginosa MH602 lasB reporter strain (PlasB: gfp(ASV)). As to the kind of experiment: Quorum sensing inhibition assay, GFP fluorescence of lasB reporter strain. The format is cell-based, Pseudomonas aeruginosa. The conditions noted are these: for inhibition at 62.5 µM / inhibition at 125 µM / inhibition at 250 µM: Pseudomonas aeruginosa; for inhibition at 62.5 µM: read-out: Percentage inhibition of GFP fluorescence, 62.5 μM; for inhibition at 62.5 µM / inhibition at 125 µM / inhibition at 250 µM / Percentage inhibition of GFP fluorescence: ± standard deviation, NA: no activity; for inhibition at 125 µM: read-out: Percentage inhibition of GFP fluorescence, 125 μM; for inhibition at 250 µM: read-out: Percentage inhibition of GFP fluorescence, 250 μM. The essentials:
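The reporter is a chromosomal lasB promoter–gfp(ASV) fusion responsive to 3-oxododecanoyl-HSL. Cultures were grown overnight in LB10, then diluted 1:100 in ABT with 0.25% tryptone and 0.13% yeast extract plus ampicillin 100 µg mL⁻¹ and gentamicin 20 µg mL⁻¹. Test compound in DMSO was tested at 62.5, 125 or 250 µM, with 1% DMSO controls. Cultures were incubated at 37 °C and shaken briefly before each read. Fluorescence (ex 485/em 535 nm) and OD600 were read every 30 min for 20 h, in triplicate per experiment.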

SMILES strings stand for the structures.

What is called inhibition is the drop in the measured response relative to a control, in per cent.

`Cc1cc2nc(NC(=O)Cn3cc(-c4cccc([N+](=O)[O-])c4)nn3)[nH]c2cc1C` [7n, N-(5,6-Dimethyl-1H-benzo[d]imidazol-2-yl)-2-(4-(3-nitrophenyl)-1H-1,2,3-triazol-1-yl)acetamide]: the inhibition at 62.5 µM was determined as 34.2 ± 7.43%, the inhibition at 125 µM was determined as 34.4 ± 14.1% and the inhibition at 250 µM stood at 46.7 ± 4.87%.

With `O=C(CCc1cn(CC(=O)NC2CCCCC2)nn1)Nc1nc2ccccc2[nH]1` [10a, N-(1H-Benzo[d]imidazol-2-yl)-3-(1-(2-(cyclohexylamino)-2-oxoethyl)-1H-1,2,3-triazol-4-yl)propanamide], the inhibition at 62.5 µM was 38.4 ± 7.72%, the inhibition at 125 µM stood at 42.4 ± 8.46% and the inhibition at 250 µM was found to be 47.4 ± 2.69%. In addition, the QSI activity (at 62.5–250 μM) is 38–47%.

Turning to `O=C(Cn1cc(CCC(=O)Nc2nc3ccccc3[nH]2)nn1)Nc1ccccn1` [10b, N-(1H-Benzo[d]imidazol-2-yl)-3-(1-(2-oxo-2-(pyridin-2-ylamino)ethyl)-1H-1,2,3-triazol-4-yl)propanamide], the inhibition at 62.5 µM is 4.4 ± 2.93%, the inhibition at 125 µM is 15.6 ± 7.17% and the inhibition at 250 µM amounted to 28.5 ± 17.5%.

As to `O=C(CCCc1cn(CC(=O)NC2CCCC2)nn1)Nc1nc2ccccc2[nH]1` [11a, N-(1H-Benzo[d]imidazol-2-yl)-4-(1-(2-(cyclopentylamino)-2-oxoethyl)-1H-1,2,3-triazol-4-yl)butanamide], the inhibition at 62.5 µM was found to be 42.3 ± 10.3%, the inhibition at 125 µM was 45.9 ± 8.18% and the inhibition at 250 µM was 51.2 ± 7.1%.

With `O=C(CCCc1cn(CC(=O)NC2CCCCC2)nn1)Nc1nc2ccccc2[nH]1` [11b, N-(1H-Benzo[d]imidazol-2-yl)-4-(1-(2-(cyclohexylamino)-2-oxoethyl)-1H-1,2,3-triazol-4-yl)butanamide], the inhibition at 250 µM turned out to be 12.9 ± 20.2%.

Consider `O=C(Cn1cc(CCCC(=O)Nc2nc3ccccc3[nH]2)nn1)Nc1ccccn1` [11c, N-(1H-Benzo[d]imidazol-2-yl)-4-(1-(2-oxo-2-(pyridin-2-ylamino)ethyl)-1H-1,2,3-triazol-4-yl)butanamide], for which the inhibition at 62.5 µM came to 3.69 ± 11.2%, the inhibition at 125 µM was determined as 15.7 ± 8.81% and the inhibition at 250 µM amounted to 19.4 ± 8.16%.

Regarding `O=C(CCCc1cn(-c2ccc([N+](=O)[O-])cc2)nn1)Nc1nc2ccccc2[nH]1` [11d, N-(1H-Benzo[d]imidazol-2-yl)-4-(1-(4-nitrophenyl)-1H-1,2,3-triazol-4-yl)butanamide], the inhibition at 62.5 µM worked out at 21.2 ± 1.76%, the inhibition at 125 µM worked out at 21.4 ± 2.62% and the inhibition at 250 µM came out at 39.4 ± 4.6%.

With `Cc1cc2nc(NC(=O)CCCc3cn(CC(=O)NC4CCCC4)nn3)[nH]c2cc1C` [12a, 4-(1-(2-(Cyclopentylamino)-2-oxoethyl)-1H-1,2,3-triazol-4-yl)-N-(5,6-dimethyl-1H-benzo[d]imidazol-2-yl)butanamide], the inhibition at 62.5 µM worked out at 28.5 ± 7.69%, the inhibition at 125 µM was found to be 34.1 ± 12.6% and the inhibition at 250 µM is 48.5 ± 5.25%.

For `Cc1cc2nc(NC(=O)CCCc3cn(CC(=O)NC4CCCCC4)nn3)[nH]c2cc1C` [12b, 4-(1-(2-(Cyclohexylamino)-2-oxoethyl)-1H-1,2,3-triazol-4-yl)-N-(5,6-dimethyl-1H-benzo[d]imidazol-2-yl)butanamide], the inhibition at 62.5 µM is 5.35 ± 10.2%, the inhibition at 125 µM came out at 9.74 ± 20.7% and the inhibition at 250 µM was determined as 30.8 ± 26.4%.

In the case of `Cc1cc2nc(NC(=O)CCCc3cn(CC(=O)Nc4ccccn4)nn3)[nH]c2cc1C` [12c, N-(5,6-Dimethyl-1H-benzo[d]imidazol-2-yl)-4-(1-(2-oxo-2-(pyridin-2-ylamino)ethyl)-1H-1,2,3-triazol-4-yl)butanamide], the inhibition at 125 µM came to 7.07 ± 11.8% and the inhibition at 250 µM turned out to be 48.3 ± 13.4%.

With `O=C1C=C(Br)/C(=C/Br)O1` [Furanone 30, reference compound], the “Percentage inhibition of GFP fluorescence” value reads like this: (62.5 μM) 77.33 ± 2.00%; (125 μM) 83.02 ± 3.15%; (250 μM) 86.86 ± 1.18%.
